pIC50: −log10 of the molar value. Activity calls are given as the source filed them. The rule behind the calls is not given here. Bounds are passed on as bounds.

The nature of assay [1]: Inhibition of collagen binding to integrin alpha-2-beta-1 by ELISA. On the set-up: species or system Homo sapiens. Summed up:
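Collagen type I (soluble) immobilized on 96-well plate; recombinant GST-tagged α2 I-domain added with increasing concentrations of inhibitor. Bound I-domain detected with peroxidase-conjugated anti-GST antibody, colorimetric read at 405 nm; IC50 derived from concentration series.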
On the technique in general: ELISA stands for enzyme-linked immunosorbent assay.

A short description of assay [2]: Inhibition of collagen binding to integrin alpha-2-beta-1 in intact platelets. On the set-up: species or system Homo sapiens. Summed up:
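Gel-filtered human platelets allowed to adhere to type I collagen immobilized on 96-well plates in presence of inhibitor; inhibition scored by number of bound platelets.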

The next assay concerns Platelet. Put plainly: Inhibition of collagen-induced platelet aggregation at 5 uM. The assay is classed as functional, cell-based. To be noted: Homo sapiens.

What is called pIC50 is the negative decadic logarithm of the IC50, by convention in mol/L. A high value points to a low IC50. As to `NCCSc1c(NC(=O)c2cccc(C(=O)Nc3cccc(NC(=O)[C@@H](N)Cc4ccc5ccccc5c4)c3SCCN)c2)cccc1NC(=O)[C@@H](N)Cc1ccc2ccccc2c1`, the results for the pIC50 in assay [1] and in assay [2] were 5.21 and 5.00, respectively.
For the compound `CC(C)(C)c1cc(NC(=O)c2cccc(C(=O)Nc3cc(C(C)(C)C)cc(NC(=O)[C@@H](N)Cc4ccc5ccccc5c4)c3SCCN)c2)c(SCCN)c(NC(=O)[C@@H](N)Cc2ccc3ccccc3c2)c1`, the pIC50 in assay [1] is 5.32; in assay [2], 5.47. Besides, the outcome with Platelet was Active.
`CC(C)(C)c1cc(NC(=O)c2cccc(C(=O)Nc3cc(C(C)(C)C)cc(NC(=O)[C@H](N)Cc4cccnc4)c3SCCN)c2)c(SCCN)c(NC(=O)[C@H](N)Cc2cccnc2)c1`: the pIC50 is less than 4.30 in assay [1] and less than 4.00 in assay [2].
The corresponding values for `CC(C)(C)c1cc(NC(=O)CN)c(SCCN)c(NC(=O)c2cccc(C(=O)Nc3cc(C(C)(C)C)cc(NC(=O)CN)c3SCCN)c2)c1` are less than 4.30 and less than 4.00.
The matching figures for `C[C@@H](N)C(=O)Nc1cc(C(C)(C)C)cc(NC(=O)c2cccc(C(=O)Nc3cc(C(C)(C)C)cc(NC(=O)[C@@H](C)N)c3SCCN)c2)c1SCCN`: less than 4.30 and less than 4.00.
As to `CC(C)(C)c1cc(NC(=O)CCCN)c(SCCN)c(NC(=O)c2cccc(C(=O)Nc3cc(C(C)(C)C)cc(NC(=O)CCCN)c3SCCN)c2)c1`, the pIC50 was less than 4.30 in assay [1] and less than 4.00 in assay [2].
The matching figures for `NCCSc1c(N)cccc1NC(=O)c1cccc(C(=O)Nc2cccc(NC(=O)[C@H](N)Cc3cccnc3)c2SCCN)c1`: less than 4.30 and less than 4.00.
The corresponding values for `CC(C)(C)c1cc(NC(=O)c2cccc(C(=O)Nc3cc(C(C)(C)C)cc(NC(=O)[C@@H](N)CCCN=C(N)N)c3SCCN)c2)c(SCCN)c(NC(=O)[C@@H](N)CCCN=C(N)N)c1` are less than 4.30 and less than 4.00.
The matching figures for `NCCOc1cc(C(=O)Nc2cccc(NC(=O)[C@H](N)Cc3ccccc3)c2SCCN)cc(C(=O)Nc2cccc(NC(=O)[C@H](N)Cc3ccccc3)c2SCCN)c1`: less than 4.30 and 4.36.
As to `CC(C)(C)c1ccc(SCCN)c(NC(=O)c2cc(C(=O)Nc3cc(C(C)(C)C)ccc3SCCN)c(OCCN)cc2OCCN)c1`, the results for the pIC50 in assay [1] and in assay [2] were less than 4.30 and less than 4.00, respectively.
The matching figures for `NCCSc1c(N)cccc1NC(=O)c1cccc(C(=O)Nc2cccc(NC(=O)[C@@H](N)Cc3ccc4ccccc4c3)c2SCCN)c1`: less than 4.30 and 4.07.
The corresponding values for `NCCSc1c(N)cccc1NC(=O)c1cccc(C(=O)Nc2cccc(NC(=O)[C@H](N)Cc3ccc4ccccc4c3)c2SCCN)c1` are less than 4.30 and 4.19.
The corresponding values for `CC(C)(C)c1cc(NC(=O)c2cccc(C(=O)Nc3cc(C(C)(C)C)cc(NC(=O)[C@H](N)Cc4ccc5ccccc5c4)c3SCCN)c2)c(SCCN)c(NC(=O)[C@H](N)Cc2ccc3ccccc3c2)c1` are less than 4.70 and 4.84.
Consider `NCCSc1c(NC(=O)c2cccc(C(=O)Nc3cccc(NC(=O)[C@H](N)Cc4ccc5ccccc5c4)c3SCCN)c2)cccc1NC(=O)[C@H](N)Cc1ccc2ccccc2c1`, for which the pIC50 in assay [1] was 4.71; in assay [2] it was 4.77.
With `CC(C)(C)c1cc(NC(=O)c2cccc(C(=O)Nc3cc(C(C)(C)C)cc(NC(=O)[C@H](N)Cc4c[nH]c5ccccc45)c3SCCN)c2)c(SCCN)c(NC(=O)[C@H](N)Cc2c[nH]c3ccccc23)c1`, the results for the pIC50 in assay [1] and in assay [2] were less than 4.70 and 4.76, respectively.

(Values after ChEMBL document CHEMBL1138073, “Arylamide derivatives as allosteric inhibitors of the integrin alpha2beta1/type I collagen interaction” (Bioorg Med Chem Lett, 2006).)
